Pf gametocyte: kills late stage P. falciparum gametocytes; actives 0.065% (n = 150,000); P. falciparum stage V gametocytes, ATP luminescence, 24 h; inhibition, % at 10.9 µM;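 active = inhibition above the mean plus 3 SD of compounds within the control limits, set per campaign, cut at about 38% in these data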;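 note: 0% = DMSO wells and 100% = medium only without gametocytes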
FLuc act counter: firefly luciferase counter-screen for stimulation assays; 200,000 tested, under 10 active; AID 1027; activation factor at 10 µM; P08659; ATPlite luciferase biochemical, luminescence, 10 min; 0 = ATP-free wells, 1 = DMSO control;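 active = luciferase activation factor, scaled between plate controls, of at least 2 with compound at 10 µM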
Target sequence (P08659 whole entry, looked up): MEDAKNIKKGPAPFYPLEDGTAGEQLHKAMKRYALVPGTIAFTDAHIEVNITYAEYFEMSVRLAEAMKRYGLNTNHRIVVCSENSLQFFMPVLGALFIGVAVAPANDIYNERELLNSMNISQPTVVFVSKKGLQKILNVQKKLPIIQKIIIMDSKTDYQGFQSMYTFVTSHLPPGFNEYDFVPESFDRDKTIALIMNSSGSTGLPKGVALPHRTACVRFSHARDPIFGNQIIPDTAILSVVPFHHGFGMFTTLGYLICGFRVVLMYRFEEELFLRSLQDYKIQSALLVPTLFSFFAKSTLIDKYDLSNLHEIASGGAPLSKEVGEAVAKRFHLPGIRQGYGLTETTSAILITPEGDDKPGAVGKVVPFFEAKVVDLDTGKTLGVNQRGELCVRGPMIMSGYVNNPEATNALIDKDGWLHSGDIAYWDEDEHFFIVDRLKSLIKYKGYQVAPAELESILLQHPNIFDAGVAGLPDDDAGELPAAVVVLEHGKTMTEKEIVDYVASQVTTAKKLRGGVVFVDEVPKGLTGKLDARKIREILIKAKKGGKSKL
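System: Luciferase/luciferin detection reagent, cell-free biochemical luciferase assay | Medium: PBS buffer for ATP | Dosing: Test compounds dosed from 2 mM stocks in 100% DMSO | Timing: 10 min at ambient temperature | Signal: Luminescence measurement of luciferase light output | Evaluation: Luciferase activation, seen as luminescence increase over controls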
APP 5'UTR act: APP 5'UTR luciferase reporter activation | activation, % at 2 µM | AID 1276 | actives 1% (n = 190,000) | SH-SY5Y APP 5'UTR luciferase reporter, luminescence; zero percent = DMSO vehicle wells;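 active = activation above a set limit, based on mean plus 3 SD of controls, cut at about 140% in these data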
FLuc inh counter: counter-screen for luciferase assay inhibitors: firefly luciferase inhibition | P08659 | ATPLite firefly luciferase biochemical luminescence, 10 min | inhibition, % at 10 µM | actives 1.5% (n = 200,000);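 active = inhibition above about 50% when tested at 10 µM, limit read from the data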
STAT1 act: increases IFN-gamma driven STAT1 reporter signal; activation (% of control), % at 5.5 µM; NIH 3T3 STAT1-luciferase reporter, luminescence; 100% = IFN-gamma alone, no compound; actives 2.6% (n = 200,000);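 active = activation above the screen-wide mean activation plus 3 SD, cut at about 130% in these data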;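 note: raw ratio to IFN-gamma control signal so 100% means no change and 0% no light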
NF-kB expr up: raises NF-kB expression in human neuronal cells; NF-kB reporter expression; hits give high values; AID 1239; fold change at 12.5 µM; actives 1.6% (n = 190,000); in the data active = fold change above about 3.3
* hit, by the source's call; / = not tested or not shown. Rows were chosen to be rich in hits. Some 3.5% of all compounds tested hit in one or more screens of this group.

SMILES	Pf gametocyte	FLuc act counter	APP 5'UTR act	FLuc inh counter	STAT1 act	NF-kB expr up
Cc1cc(C=C2C(=O)NC(=S)NC2=O)c(C)n1C1CCCC1	-21	0.2	22	77*	136*	1.6
O=C(CNC1CCCC1)Nc1ccc(N2CCCCCC2)cc1	-3	1	6	-4	110	1.1
C[N+]12CCC(CC1)C(C(O)(c1ccccc1)c1cccs1)C2 (stereo unspecified)	/	1	-7	-3	103	4.1*
CN1C(=O)/C(=C\c2ccc(N3CCCCC3)o2)C(=O)NC1=S	-2	0.6	14	39	133*	2.2
S=C(NCCc1ccccc1)NCCc1cnc[nH]1	-3	/	/	/	/	/
CN1C(=O)/C(=C\c2ccc(N3CCCCCC3)cc2)C(=O)NC1=S	16	/	/	/	/	/
COc1ccc(NP(=O)(Nc2ccc(OC)cc2)Oc2ccccc2)cc1	21	1.1	10	-6	101	1.1
COC(=O)C1=C(c2ccc(Cl)c(C(F)(F)F)c2)C[C@@H]2CC[C@H]1N2C(=O)NCc1ccco1	-19	/	/	/	/	/
C1=CC(Cc2cncs2)c2ccccc21 (stereo unspecified)	-14	/	/	/	/	/
CNC(=O)Oc1cccc2ccccc12	-7	/	/	/	/	/
COc1ccc2nc(NC3=NCCN3)sc2c1	12	0.4	56	57*	140*	3
CNC(=O)Oc1ccc(-c2cn3cc(C)ccc3n2)cc1	27	0	49	97*	28	5*
Cc1ccc2nc3c(cc2c1)CC1(C(=O)N(C)C(=O)N(C)C1=O)C1CCCCN31 (stereo unspecified)	/	0.5	26	53*	112	0.99
Nc1c2c(nc3sc4c(c13)CCCC4)CCCCC2	/	0.6	56	36	124	3.8*
Nc1c2c(nc3sc4c(c13)CCCC4)CCCC2	-34	0.8	55	22	128	2.1
COC(=O)C1=C(c2ccc(F)cc2OCc2ccccc2)C[C@@H]2CC[C@H]1N2C(=O)NCc1ccc([N+](=O)[O-])cc1	23	/	/	/	/	/
CCCOC(=O)c1ccc(-[n+]2c(-c3ccccc3)cc(-c3ccccc3)cc2-c2ccccc2)cc1	33	/	/	/	/	/
CN(C)c1ccc(C(=O)c2ccc(N(C)C)cc2)cc1	/	0.8	/	22	134*	2.6
Clc1ccccc1Nc1ncnc(-n2cccc2)n1	-13	0.9	93	5	136*	2
Cc1ccccc1-[n+]1c(-c2ccccc2)cc(-c2ccccc2)cc1-c1ccccc1	-5	/	/	/	/	/
O=C(c1cc2ccccn2n1)N1CCC2(CC1)OCCO2	7	1	4	1	94	1.1
Nc1ccccc1C(=O)OCc1ccc([N+](=O)[O-])cc1	-16	1	9	-3	136*	2
CNC(=O)Oc1cccc(-c2cn3cc(Cl)ccc3n2)c1	20	0.1	170*	95*	117	8.2*
COc1ccc(P2(=O)Nc3ccccc3N2)cc1	/	1	171*	0	125	1.1
CC(C)c1oc(=O)cc2c1[C@@H](O)[C@H]1OC(=O)[C@@]3(C)C[C@@H](O)[C@@H](O)[C@@]2(C)C13 (stereo partly specified)	-3	1	17	-4	82	7*
SMILES	Pf gametocyte	FLuc act counter	APP 5'UTR act	FLuc inh counter	STAT1 act	NF-kB expr up
CC(C)c1oc(=O)cc2c1[C@@H](O)[C@H]1OC(=O)[C@@]3(C)CC[C@@H](O)[C@@]2(C)C13 (stereo partly specified)	14	1	22	-2	88	3.3*
O=C(Nc1ccccc1)c1cccn(Cc2ccccc2)c1=O	26	0.8	43	15	132*	2.1
O=C(c1cc(-c2ccccc2)on1)N1CCC2(CC1)OCCO2	/	0.8	50	19	137*	5.2*
CCC[N+]12CCC(CC1)C(C(O)(c1ccccc1)c1ccccc1)C2 (stereo unspecified)	21	/	/	/	/	/
COC(=O)C1=C(c2cccc(OCc3ccccc3)c2)C[C@@H]2CC[C@H]1N2C(=O)NCc1cc(C)oc1C(F)(F)F	-4	/	/	/	/	/
Nc1ccccc1C(=O)OCC(=O)c1ccc2c(c1)OCCO2	22	0	6	97*	119	1.7
CN(C)c1ccc(/C=C/C=C2/C(=O)NC(=O)N(c3ccccc3)C2=O)cc1	-10	0.5	-1	53*	97	1.1
COC(=O)C1=C(c2ccc(OC(F)(F)F)cc2)C[C@@H]2CC[C@H]1N2C(=O)N1CCC(O)CC1	-7	/	/	/	/	/

Compound activity (PubChem BioAssay)
